The results in this text go back to ChEMBL document CHEMBL1142314, “alpha- and beta-substituted phosphonate analogs of LPA as autotaxin inhibitors” (Bioorg Med Chem, 2008).

The first test has as its target Autotaxin (Homo sapiens) (UniProt Q13822). The test is described as follows: Inhibition of autotaxin assessed as residual enzyme activity at 1 uM relative to control. In short, it runs like this: (§1)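 ATX activity measured with the compound present at 1 μM, 10 μM or 100 μM. Activity without compound served as the standard (100%), and results are reported as percent residual ATX activity.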
For `CCCCCCCCCCCCCCCC(=O)N[C@@H](Cc1ccc(OCc2ncc(C)c(OC)c2C)cc1)C[C@@H](O)P(=O)(O)O`, the Activity was determined as 71%.

For the molecule `CCCCCCCCCCCCCCCC(=O)N[C@@H](Cc1ccccc1)C(O)CP(=O)(O)O` (stereo in doubt; 37), the Activity came out at 92%.

As to `CCCCCCCCCCCCCCCC(=O)N[C@@H](Cc1ccc(OCc2ncc(C)c(OC)c2C)cc1)C(F)CP(=O)(O)O` (stereo not given in full), the Activity was 59%.

In the case of `CCCCCCCCCCCCCCCC(=O)N[C@@H](Cc1c[nH]c2ccccc12)C(O)CP(=O)(O)O` (stereo in doubt; 42), the Activity was found to be 93%.

On to `CCCCCCCCCCCCCCCC(=O)N[C@@H](COCc1ccccc1)C(O)CP(=O)(O)O` (single isomer, unassigned; diastereomer b), for which the Activity is 78%.

For the molecule `CCCCCCCCCCCCCCCC(=O)N[C@@H](Cc1cn(Cc2ncc(C)c(OC)c2C)c2ccccc12)C(O)CP(=O)(O)O` (mixture of isomers), the Activity turned out to be 64%.

Regarding `CCCCCCCCCCCCCCCC(=O)N[C@@H](Cc1ccc(OCc2ncc(C)c(OC)c2C)cc1)CC(F)P(=O)(O)O` (mixture of isomers), the Activity turned out to be 74%.

For the molecule `CCCCCCCCCCCCCCCC(=O)N[C@@H](CC(C)C)C(=O)CP(=O)(O)O`, the Activity stood at 89%.

For the molecule `CCCCCCCCCCCCCCCC(=O)N[C@@H](CC(C)C)C(O)CP(=O)(O)O` (single isomer, unassigned; diastereomer a), the Activity came to 68%.

Take `CCCCCCCCCCCCCCCC(=O)N[C@H](C(=O)CP(=O)(O)O)C(C)C`: the Activity was determined as 109%.

As for `CCCCCCCCCCCCCCCC(=O)NCC(=O)CP(=O)(O)O`, the Activity stood at 79%.

Turning to `CCCCCCCCCCCCCCCC(=O)N[C@@H](COCc1ccccc1)C(O)CP(=O)(O)O` (stereo in doubt; 45), the Activity worked out at 83%.

On to `CCCCCCCCCCCCCCCC(=O)NCC(O)CP(=O)(O)O` (stereo not given), for which the Activity is 88%.

Take `CCCCCCCCCCCCCCCC(=O)N1CCCC1C(=O)CP(=O)(O)O` (stereo not given): the Activity worked out at 49%.

Regarding `CCCCCCCCCCCCCCCC(=O)N[C@@H](Cc1ccc(OCc2ncc(C)c(OC)c2C)cc1)C[C@H](O)P(=O)(O)O`, the Activity was found to be 73%.

For the molecule `CCCCCCCCCCCCCCCC(=O)N[C@@H](Cc1c[nH]c2ccccc12)C(=O)CP(=O)(O)O`, the Activity was determined as 91%.

`CCCCCCCCCCCCCCCC(=O)N[C@@H](C)C(O)CP(=O)(O)O` (mixture of isomers): the Activity worked out at 50%.

Consider `CCCCCCCCCCCCCCCC(=O)N[C@@H](Cc1ccccc1)C(O)CP(=O)(O)O` (single isomer, unassigned; diastereomer a), for which the Activity was 88%.

As to `CCCCCCCCCCCCCCCC(=O)N[C@@H](C(C)C)C(O)CP(=O)(O)O` (stereo in doubt; 32), the Activity came to 72%.

In the case of `CCCCCCCCCCCCCCCC(=O)N1CCCC1C(O)CP(=O)(O)O` (stereo not given), the Activity is 83%.

Take `CCCCCCCCCCCCCCCC(=O)N[C@@H](C)C(=O)CP(=O)(O)O`: the Activity was 60%.

As for `CCCCCCCCCCCCCCCC(=O)N[C@@H](CC(C)C)C(O)CP(=O)(O)O` (single isomer, unassigned; diastereomer b), the Activity was 93%.

Take `CCCCCCCCCCCCCCCC(=O)N[C@@H](Cc1c[nH]c2ccccc12)C(O)CP(=O)(O)O` (single isomer, unassigned; diastereomer a): the Activity was 88%.

Regarding `CCCCCCCCCCCCCCCC(=O)N[C@@H](C(C)C)C(O)CP(=O)(O)O` (single isomer, unassigned; diastereomer a), the Activity worked out at 115%.

With `CCCCCCCCCCCCCCCC(=O)N[C@@H](Cc1cn(Cc2ccccc2)c2ccccc12)C(O)CP(=O)(O)O` (mixture of isomers), the Activity turned out to be 80%.

A further test has the same target. The test is described as follows: Inhibition of autotaxin assessed as residual enzyme activity at 10 uM relative to control. In short, it runs like this:
as §1
`CCCCCCCCCCCCCCCC(=O)N[C@@H](Cc1ccc(OCc2ncc(C)c(OC)c2C)cc1)C[C@@H](O)P(=O)(O)O`: the Activity stood at 70%.

In the case of `CCCCCCCCCCCCCCCC(=O)N[C@@H](Cc1ccccc1)C(O)CP(=O)(O)O` (stereo in doubt; 37), the Activity stood at 99%.

In the case of `CCCCCCCCCCCCCCCC(=O)N[C@@H](Cc1ccc(OCc2ncc(C)c(OC)c2C)cc1)C(F)CP(=O)(O)O` (stereo not given in full), the Activity turned out to be 22%.

For the molecule `CCCCCCCCCCCCCCCC(=O)N[C@@H](Cc1c[nH]c2ccccc12)C(O)CP(=O)(O)O` (stereo in doubt; 42), the Activity is 75%.

In the case of `CCCCCCCCCCCCCCCC(=O)N[C@@H](COCc1ccccc1)C(O)CP(=O)(O)O` (single isomer, unassigned; diastereomer b), the Activity came to 46%.

As for `CCCCCCCCCCCCCCCC(=O)N[C@@H](Cc1cn(Cc2ncc(C)c(OC)c2C)c2ccccc12)C(O)CP(=O)(O)O` (mixture of isomers), the Activity came out at 28%.

On to `CCCCCCCCCCCCCCCC(=O)N[C@@H](Cc1ccc(OCc2ncc(C)c(OC)c2C)cc1)CC(F)P(=O)(O)O` (mixture of isomers), for which the Activity amounted to 68%.

For `CCCCCCCCCCCCCCCC(=O)N[C@@H](CC(C)C)C(=O)CP(=O)(O)O`, the Activity was determined as 48%.

In the case of `CCCCCCCCCCCCCCCC(=O)N[C@@H](CC(C)C)C(O)CP(=O)(O)O` (single isomer, unassigned; diastereomer a), the Activity was 53%.

Consider `CCCCCCCCCCCCCCCC(=O)N[C@H](C(=O)CP(=O)(O)O)C(C)C`, for which the Activity came to 77%.

Consider `CCCCCCCCCCCCCCCC(=O)NCC(=O)CP(=O)(O)O`, for which the Activity stood at 95%.

As to `CCCCCCCCCCCCCCCC(=O)N[C@@H](COCc1ccccc1)C(O)CP(=O)(O)O` (stereo in doubt; 45), the Activity is 41%.

Turning to `CCCCCCCCCCCCCCCC(=O)NCC(O)CP(=O)(O)O` (stereo not given), the Activity was 88%.

As for `CCCCCCCCCCCCCCCC(=O)N1CCCC1C(=O)CP(=O)(O)O` (stereo not given), the Activity turned out to be 18%.

`CCCCCCCCCCCCCCCC(=O)N[C@@H](Cc1ccc(OCc2ncc(C)c(OC)c2C)cc1)C[C@H](O)P(=O)(O)O`: the Activity is 68%.

Regarding `CCCCCCCCCCCCCCCC(=O)N[C@@H](Cc1c[nH]c2ccccc12)C(=O)CP(=O)(O)O`, the Activity turned out to be 70%.

Regarding `CCCCCCCCCCCCCCCC(=O)N[C@@H](C)C(O)CP(=O)(O)O` (mixture of isomers), the Activity was 14%.

Regarding `CCCCCCCCCCCCCCCC(=O)N[C@@H](Cc1ccccc1)C(O)CP(=O)(O)O` (single isomer, unassigned; diastereomer a), the Activity stood at 70%.

`CCCCCCCCCCCCCCCC(=O)N[C@@H](C(C)C)C(O)CP(=O)(O)O` (stereo in doubt; 32): the Activity was determined as 78%.

As for `CCCCCCCCCCCCCCCC(=O)N1CCCC1C(O)CP(=O)(O)O` (stereo not given), the Activity was determined as 43%.

For `CCCCCCCCCCCCCCCC(=O)N[C@@H](C)C(=O)CP(=O)(O)O`, the Activity is 67%.

Take `CCCCCCCCCCCCCCCC(=O)N[C@@H](CC(C)C)C(O)CP(=O)(O)O` (single isomer, unassigned; diastereomer b): the Activity was determined as 64%.

For `CCCCCCCCCCCCCCCC(=O)N[C@@H](Cc1c[nH]c2ccccc12)C(O)CP(=O)(O)O` (single isomer, unassigned; diastereomer a), the Activity is 51%.

On to `CCCCCCCCCCCCCCCC(=O)N[C@@H](C(C)C)C(O)CP(=O)(O)O` (single isomer, unassigned; diastereomer a), for which the Activity is 57%.

Turning to `CCCCCCCCCCCCCCCC(=O)N[C@@H](Cc1cn(Cc2ccccc2)c2ccccc12)C(O)CP(=O)(O)O` (mixture of isomers), the Activity is 35%.

A further test has the same target. The test is described as follows: Inhibition of autotaxin assessed as residual enzyme activity at 100 uM relative to control. The method, boiled down: as §1
For `CCCCCCCCCCCCCCCC(=O)N[C@@H](Cc1ccc(OCc2ncc(C)c(OC)c2C)cc1)C[C@@H](O)P(=O)(O)O`, the Activity amounted to 53%.

`CCCCCCCCCCCCCCCC(=O)N[C@@H](Cc1ccccc1)C(O)CP(=O)(O)O` (stereo in doubt; 37): the Activity is 67%.

Regarding `CCCCCCCCCCCCCCCC(=O)N[C@@H](Cc1ccc(OCc2ncc(C)c(OC)c2C)cc1)C(F)CP(=O)(O)O` (stereo not given in full), the Activity turned out to be 11%.

Turning to `CCCCCCCCCCCCCCCC(=O)N[C@@H](Cc1c[nH]c2ccccc12)C(O)CP(=O)(O)O` (stereo in doubt; 42), the Activity came to 26%.

For `CCCCCCCCCCCCCCCC(=O)N[C@@H](COCc1ccccc1)C(O)CP(=O)(O)O` (single isomer, unassigned; diastereomer b), the Activity is 61%.

Regarding `CCCCCCCCCCCCCCCC(=O)N[C@@H](Cc1cn(Cc2ncc(C)c(OC)c2C)c2ccccc12)C(O)CP(=O)(O)O` (mixture of isomers), the Activity stood at 13%.

Consider `CCCCCCCCCCCCCCCC(=O)N[C@@H](Cc1ccc(OCc2ncc(C)c(OC)c2C)cc1)CC(F)P(=O)(O)O` (mixture of isomers), for which the Activity was 25%.

Turning to `CCCCCCCCCCCCCCCC(=O)N[C@@H](CC(C)C)C(=O)CP(=O)(O)O`, the Activity was determined as 25%.

For the molecule `CCCCCCCCCCCCCCCC(=O)N[C@@H](CC(C)C)C(O)CP(=O)(O)O` (single isomer, unassigned; diastereomer a), the Activity was 23%.

As for `CCCCCCCCCCCCCCCC(=O)N[C@H](C(=O)CP(=O)(O)O)C(C)C`, the Activity was found to be 24%.

`CCCCCCCCCCCCCCCC(=O)NCC(=O)CP(=O)(O)O`: the Activity was 76%.

As for `CCCCCCCCCCCCCCCC(=O)N[C@@H](COCc1ccccc1)C(O)CP(=O)(O)O` (stereo in doubt; 45), the Activity was determined as 19%.

Turning to `CCCCCCCCCCCCCCCC(=O)NCC(O)CP(=O)(O)O` (stereo not given), the Activity was determined as 56%.

On to `CCCCCCCCCCCCCCCC(=O)N1CCCC1C(=O)CP(=O)(O)O` (stereo not given), for which the Activity is 9%.

Consider `CCCCCCCCCCCCCCCC(=O)N[C@@H](Cc1ccc(OCc2ncc(C)c(OC)c2C)cc1)C[C@H](O)P(=O)(O)O`, for which the Activity was 87%.

For the molecule `CCCCCCCCCCCCCCCC(=O)N[C@@H](Cc1c[nH]c2ccccc12)C(=O)CP(=O)(O)O`, the Activity came to 28%.

In the case of `CCCCCCCCCCCCCCCC(=O)N[C@@H](C)C(O)CP(=O)(O)O` (mixture of isomers), the Activity was found to be 25%.

`CCCCCCCCCCCCCCCC(=O)N[C@@H](Cc1ccccc1)C(O)CP(=O)(O)O` (single isomer, unassigned; diastereomer a): the Activity is 70%.

Take `CCCCCCCCCCCCCCCC(=O)N[C@@H](C(C)C)C(O)CP(=O)(O)O` (stereo in doubt; 32): the Activity was 23%.

As for `CCCCCCCCCCCCCCCC(=O)N1CCCC1C(O)CP(=O)(O)O` (stereo not given), the Activity amounted to 16%.

With `CCCCCCCCCCCCCCCC(=O)N[C@@H](C)C(=O)CP(=O)(O)O`, the Activity stood at 72%.

In the case of `CCCCCCCCCCCCCCCC(=O)N[C@@H](CC(C)C)C(O)CP(=O)(O)O` (single isomer, unassigned; diastereomer b), the Activity was 52%.

For `CCCCCCCCCCCCCCCC(=O)N[C@@H](Cc1c[nH]c2ccccc12)C(O)CP(=O)(O)O` (single isomer, unassigned; diastereomer a), the Activity was 25%.

In the case of `CCCCCCCCCCCCCCCC(=O)N[C@@H](C(C)C)C(O)CP(=O)(O)O` (single isomer, unassigned; diastereomer a), the Activity amounted to 13%.

For the molecule `CCCCCCCCCCCCCCCC(=O)N[C@@H](Cc1cn(Cc2ccccc2)c2ccccc12)C(O)CP(=O)(O)O` (mixture of isomers), the Activity turned out to be 28%.
